Laboratory results published in ChEMBL document CHEMBL4842335, “Discovery of penipanoid C-inspired 2-(3,4,5-trimethoxybenzoyl)quinazolin-4(3H)-one derivatives as potential anticancer agents by inhibiting cell proliferation and inducing apoptosis in hepatocellular carcinoma cells” (Eur J Med Chem, 2021).
Calls of active or inactive are those of the source. The calls are words filed in the database; no cut-off is given here.

Columns and labels:
U-251 = assay: Cytotoxicity against human U251 cells assessed as inhibition of proliferation incubated for 72 hrs by MTT assay; assay type: functional, cell-based; details: U-251, 72 h
In short: (§1)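 Cells plated at 3×10³/well, grown overnight in DMEM + 10% FBS, then exposed to compounds (DMSO stocks; 0.1% DMSO negative control) for 72 h at 37 °C. MTT (5 mg/mL in PBS, added at 10%) for 4 h, formazan dissolved in DMSO, A570 read. Inhibition = (Ac−As)/(Ac−Ab)×100; IC50 by calculator; ≥3 independent repeats.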

Bel-7402 [1] = assay: Induction of cell cycle arrest in human Bel-7402 cells assessed as accumulation at S phase at 3.2 uM incubated for 48 hrs by flow cytometry (reference value: 28.48%); assay type: functional
[2] = target: Serine/threonine-protein kinase AKT (Homo sapiens) (UniProt P31751+Q9Y243+P31749); assay: Inhibition of Akt phosphorylation in human Bel-7402 cells incubated for 48 hrs by Western blot analysis; assay type: cell-based
Chain of Serine/threonine-protein kinase AKT (Homo sapiens) (P31749 whole entry, looked up): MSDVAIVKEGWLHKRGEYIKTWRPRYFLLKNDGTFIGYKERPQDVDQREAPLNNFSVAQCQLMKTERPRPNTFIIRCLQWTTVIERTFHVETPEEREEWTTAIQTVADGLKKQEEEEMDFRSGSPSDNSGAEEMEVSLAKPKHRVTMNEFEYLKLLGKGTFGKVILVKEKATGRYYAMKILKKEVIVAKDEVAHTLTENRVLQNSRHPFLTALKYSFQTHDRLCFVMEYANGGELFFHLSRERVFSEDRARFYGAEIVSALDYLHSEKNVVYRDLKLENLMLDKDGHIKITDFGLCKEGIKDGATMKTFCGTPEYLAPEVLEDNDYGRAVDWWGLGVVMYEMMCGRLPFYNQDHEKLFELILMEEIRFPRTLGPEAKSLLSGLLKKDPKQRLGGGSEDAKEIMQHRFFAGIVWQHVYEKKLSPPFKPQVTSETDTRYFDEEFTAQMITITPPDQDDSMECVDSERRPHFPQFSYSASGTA
Chain of Serine/threonine-protein kinase AKT (Homo sapiens) (P31751 whole entry, looked up): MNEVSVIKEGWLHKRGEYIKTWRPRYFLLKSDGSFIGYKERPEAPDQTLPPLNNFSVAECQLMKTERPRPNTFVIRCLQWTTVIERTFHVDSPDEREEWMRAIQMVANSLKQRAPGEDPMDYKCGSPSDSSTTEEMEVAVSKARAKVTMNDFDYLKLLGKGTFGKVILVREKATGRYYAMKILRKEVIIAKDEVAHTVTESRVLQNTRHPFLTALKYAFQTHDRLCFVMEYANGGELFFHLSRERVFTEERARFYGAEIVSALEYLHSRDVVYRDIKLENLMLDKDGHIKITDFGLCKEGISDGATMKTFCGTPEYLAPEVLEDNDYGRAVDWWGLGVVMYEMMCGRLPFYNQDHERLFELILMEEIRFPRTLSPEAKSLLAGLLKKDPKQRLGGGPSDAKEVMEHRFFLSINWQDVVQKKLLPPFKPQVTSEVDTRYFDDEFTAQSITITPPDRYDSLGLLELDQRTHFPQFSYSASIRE
Chain of Serine/threonine-protein kinase AKT (Homo sapiens) (Q9Y243 whole entry, looked up): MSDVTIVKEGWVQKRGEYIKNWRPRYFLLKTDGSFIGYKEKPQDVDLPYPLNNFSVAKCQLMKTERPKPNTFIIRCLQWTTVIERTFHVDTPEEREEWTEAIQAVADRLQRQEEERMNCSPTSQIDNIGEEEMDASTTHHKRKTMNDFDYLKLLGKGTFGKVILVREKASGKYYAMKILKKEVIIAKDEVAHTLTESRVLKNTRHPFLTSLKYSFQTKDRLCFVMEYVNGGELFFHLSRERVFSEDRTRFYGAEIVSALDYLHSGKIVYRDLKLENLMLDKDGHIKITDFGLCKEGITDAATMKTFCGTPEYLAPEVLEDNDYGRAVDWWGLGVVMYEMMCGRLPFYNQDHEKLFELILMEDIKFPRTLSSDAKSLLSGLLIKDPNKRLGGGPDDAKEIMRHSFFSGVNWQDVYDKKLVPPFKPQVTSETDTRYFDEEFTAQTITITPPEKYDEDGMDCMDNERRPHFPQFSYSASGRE
In short: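 Bel-7402 exposed for 48 h to 0, 1.6 or 3.2 µM; cell extracts on 12.5% SDS-PAGE, transferred to PVDF, probed overnight at 4 °C with AKT, p-AKT, ERK1/2, p-ERK1/2 antibodies (1:1000), HRP secondary 1 h, chemiluminescent detection. Band levels normalised to control = 1; SD, n = 3.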

A549 = assay: Cytotoxicity against human A549 cells assessed as inhibition of proliferation incubated for 72 hrs by MTT assay; assay type: functional, cell-based; details: A549, 72 h; in short: as §1
Bel-7402 [3] = assay: Inhibition of colony formation in human Bel-7402 cells at 1.6 to 3.2 uM measured after 10 days by crystal violet staining based assay relative to control; assay type: functional, cell-based; details: dose 1.6-3.2 µM, time 10.0 day
In short: (§2)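 1000 cells/well seeded, attached overnight in DMEM + 10% FBS, then grown 10 days at 37 °C, 5% CO₂ with 0, 0.2, 0.4, 0.8, 1.6 or 3.2 µM. Fixed in 4% paraformaldehyde 15 min, stained 0.1% crystal violet 30 min, colonies counted; formation rate relative to solvent control.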

HepG2 [4] = assay: Induction of cell cycle arrest in human HepG2 cells assessed as accumulation at G2/M phase at 0.8 uM incubated for 48 hrs by flow cytometry (reference value: 24.89%); assay type: functional
In short: (§3)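 HepG2 treated 48 h with 0, 0.8 or 1.6 µM (DMSO control); phase distribution by flow cytometry using a cell cycle and apoptosis kit; mean with SD, n = 3.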

HepG2 [5] = assay: Induction of apoptosis in human HepG2 cells assessed as early apoptotic cells at 0.8 uM incubated for 48 hrs by Annexin V and dead cell assay kit (reference value: 4.55%); assay type: functional
In short: (§4)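 HepG2 cells were grown in DMEM and exposed to 0, 0.8, 1.6 or 3.2 µM test agent or DMSO vehicle for 48 h. Apoptosis was then read on a Muse cell analyzer using an Annexin V & Dead Cell kit, which separates live, early apoptotic, late apoptotic and dead populations. The figure legend gives n = 3 with SEM.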

HepG2 [6] = assay: Induction of apoptosis in human HepG2 cells assessed as live cells at 3.2 uM incubated for 48 hrs by Annexin V and dead cell assay kit (reference value: 93.90%); assay type: functional; in short: as §4
Bel-7402 [7] = assay: Induction of cell cycle arrest in human Bel-7402 cells assessed as accumulation at G1 phase at 1.6 uM incubated for 48 hrs by flow cytometry (reference value: 46.32%); assay type: functional
HepG2 [8] = assay: Induction of cell cycle arrest in human HepG2 cells assessed as accumulation at G1 phase at 1.6 uM incubated for 48 hrs by flow cytometry (reference value: 46.88%); assay type: functional
[9] = target: Mitogen-activated protein kinase; ERK1/ERK2 (Homo sapiens) (UniProt P27361+P28482); assay: Inhibition of ERK1/2 phosphorylation in human HepG2 cells incubated for 48 hrs by Western blot analysis; assay type: cell-based
Chain of Mitogen-activated protein kinase; ERK1/ERK2 (Homo sapiens) (P27361 whole entry, looked up): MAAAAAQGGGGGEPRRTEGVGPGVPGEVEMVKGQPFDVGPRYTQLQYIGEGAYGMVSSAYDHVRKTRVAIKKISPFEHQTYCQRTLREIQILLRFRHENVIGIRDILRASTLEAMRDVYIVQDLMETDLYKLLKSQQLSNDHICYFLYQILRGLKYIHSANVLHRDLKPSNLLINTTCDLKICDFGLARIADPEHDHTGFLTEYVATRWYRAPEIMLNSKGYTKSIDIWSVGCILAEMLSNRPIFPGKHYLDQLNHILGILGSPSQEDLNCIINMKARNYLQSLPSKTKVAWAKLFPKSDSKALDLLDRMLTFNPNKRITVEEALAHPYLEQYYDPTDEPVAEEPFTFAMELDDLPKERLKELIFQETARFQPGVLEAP
Chain of Mitogen-activated protein kinase; ERK1/ERK2 (Homo sapiens) (P28482 whole entry, looked up): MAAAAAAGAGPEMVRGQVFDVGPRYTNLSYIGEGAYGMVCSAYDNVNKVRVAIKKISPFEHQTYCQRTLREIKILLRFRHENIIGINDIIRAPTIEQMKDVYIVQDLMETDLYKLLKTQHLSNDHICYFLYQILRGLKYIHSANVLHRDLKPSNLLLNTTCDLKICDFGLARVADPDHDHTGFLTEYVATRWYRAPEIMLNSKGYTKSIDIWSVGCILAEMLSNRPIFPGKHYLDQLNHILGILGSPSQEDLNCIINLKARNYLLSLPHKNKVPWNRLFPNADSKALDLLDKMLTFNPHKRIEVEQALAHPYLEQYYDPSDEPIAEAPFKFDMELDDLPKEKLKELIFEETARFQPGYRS
In short: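 HepG2 treated 48 h with 0, 1.6 or 3.2 µM; lysates run on 12.5% SDS-PAGE, PVDF transfer, primary antibodies (AKT, p-AKT, ERK1/2, p-ERK1/2; 1:1000) overnight at 4 °C, HRP secondaries 1 h, chemiluminescence. Phosphorylation quantified relative to untreated control set to 1; SD, n = 3.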

Bel-7402 [10] = assay: Induction of cell cycle arrest in human Bel-7402 cells assessed as accumulation at G2/M phase at 0.8 uM incubated for 48 hrs by flow cytometry (reference value: 25.20%); assay type: functional
HepG2 [11] = assay: Induction of apoptosis in human HepG2 cells assessed as live cells at 0.8 uM incubated for 48 hrs by Annexin V and dead cell assay kit (reference value: 93.90%); assay type: functional; in short: as §4
HepG2 [12] = assay: Induction of apoptosis in human HepG2 cells assessed as late apoptotic cells at 3.2 uM incubated for 48 hrs by Annexin V and dead cell assay kit (reference value: 1%); assay type: functional; in short: as §4
Bel-7402 [13] = assay: Cytotoxicity against human Bel-7402 cells assessed as inhibition of proliferation incubated for 72 hrs by MTT assay; assay type: functional, cell-based; details: Bel-7402, 72 h; in short: as §1
HepG2 [14] = assay: Induction of apoptosis in human HepG2 cells assessed as dead cells at 0.8 uM incubated for 48 hrs by Annexin V and dead cell assay kit (reference value: 0.55%); assay type: functional; in short: as §4
HepG2 [15] = assay: Antitumor activity against human HepG2 cells xenografted in BALB/c mouse assessed as tumor growth inhibition at 4 mg/kg, ip relative to control; assay type: functional; details: read-out: TGI
In short: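 Female BALB/c nude mice (14–17 g) given HepG2 s.c. (1×10⁶/mouse); at 100–200 mm³ tumours, randomised to 3 groups of 5. Daily i.p. dosing at 4 or 8 mg/kg for 20 days; vehicle 15% N-methylpyrrolidone/25% Solutol HS-15/60% saline. Caliper volume twice weekly, TV = width² × length/2; inhibition from volume change versus vehicle group.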

HepG2 [16] = assay: Induction of apoptosis in human HepG2 cells assessed as live cells at 1.6 uM incubated for 48 hrs by Annexin V and dead cell assay kit (reference value: 93.90%); assay type: functional; in short: as §4
HepG2 [17] = assay: Induction of apoptosis in human HepG2 cells assessed as increase in cleaved PARP level at 1.6 to 3.2 uM after 48 hrs by Western blot analysis; details: dose 1.6-3.2 µM
HepG2 [18] = assay: Induction of cell cycle arrest in human HepG2 cells assessed as accumulation at S phase at 1.6 uM incubated for 48 hrs by flow cytometry (reference value: 28.23%); assay type: functional; in short: as §3
HepG2 [19] = assay: Induction of apoptosis in human HepG2 cells assessed as late apoptotic cells at 1.6 uM incubated for 48 hrs by Annexin V and dead cell assay kit (reference value: 1%); assay type: functional; in short: as §4
HepG2 [20] = assay: Inhibition of colony formation in human HepG2 cells at 1.6 to 3.2 uM measured after 10 days by crystal violet staining based assay relative to control; assay type: functional, cell-based; details: dose 1.6-3.2 µM, time 10.0 day; in short: as §2
Bel-7402 [21] = assay: Induction of cell cycle arrest in human Bel-7402 cells assessed as accumulation at G2/M phase at 3.2 uM incubated for 48 hrs by flow cytometry (reference value: 25.20%); assay type: functional
HepG2 [22] = assay: Induction of apoptosis in human HepG2 cells assessed as increase in cleaved Caspase 3 level at 1.6 to 3.2 uM after 48 hrs by Western blot analysis; details: dose 1.6-3.2 µM

## COc1cc(C(=O)c2nc3ccccc3c(=O)[nH]2)cc(OC)c1OC
U-251
  IC50: 5.48 µM
Bel-7402 [1]
  Activity: 32.14%
[2]
  inhibition: Dose-Dependent Effect
A549
  IC50: 3.88 µM
Bel-7402 [3]
  Activity: Active
HepG2 [4]
  Activity: 28.73%
HepG2 [5]
  Activity: 5.8%
HepG2 [6]
  Activity: 53.2%
Bel-7402 [7]
  Activity: 33.07%
HepG2 [8]
  Activity: 29.17%
[9]
  inhibition: Dose-Dependent Effect
Bel-7402 [10]
  Activity: 27.69%
HepG2 [11]
  Activity: 91.75%
HepG2 [12]
  Activity: 24.15%
Bel-7402 [13]
  IC50: 1.71 µM
HepG2 [14]
  Activity: 0.45%
HepG2 [15]
  inhibition in vivo at 4 mg/kg: 19.1%
HepG2 [16]
  Activity: 80.65%
HepG2 [17]
  Activity: Active
HepG2 [18]
  Activity: 35.65%
HepG2 [19]
  Activity: 6.7%
HepG2 [20]
  inhibition: Active
Bel-7402 [21]
  Activity: 41.71%
HepG2 [22]
  Activity: Active
